The target in data set [1] is T1, Nociceptin receptor (Homo sapiens, UniProt P41146). Description: Displacement of [125I]Tyr14-nociceptin from human ORL1 receptor expressed in CHO cells. Format: cell-based. In a few lines: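 Competition binding to human ORL1 receptors transfected into CHO cells, with [¹²⁵I][Tyr¹⁴]nociceptin as radioligand; values given as IC₅₀.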
For orientation: In a radioligand displacement assay an active substance lowers the binding of a labelled ligand.

Data set [2] addresses T1, Nociceptin receptor. Description: Displacement of [125I]Tyr14-nociceptin from human ORL1 receptor expressed in CHO cells at 1 uM. Format: cell-based. In a few lines:
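Same radioligand displacement at human ORL1 in CHO cells ([¹²⁵I][Tyr¹⁴]nociceptin), but reported as % inhibition of binding at a single 1 μM test concentration.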

Data set [3] deals with Voltage-gated inwardly rectifying potassium channel KCNH2 (Homo sapiens, UniProt Q12809). Description: Displacement of [35S]MK499 from human ERG expressed in HEK293 cells overexpressing Ikr channel protein. Format: cell-based.
Sequence of Voltage-gated inwardly rectifying potassium channel KCNH2 (Q12809 whole entry): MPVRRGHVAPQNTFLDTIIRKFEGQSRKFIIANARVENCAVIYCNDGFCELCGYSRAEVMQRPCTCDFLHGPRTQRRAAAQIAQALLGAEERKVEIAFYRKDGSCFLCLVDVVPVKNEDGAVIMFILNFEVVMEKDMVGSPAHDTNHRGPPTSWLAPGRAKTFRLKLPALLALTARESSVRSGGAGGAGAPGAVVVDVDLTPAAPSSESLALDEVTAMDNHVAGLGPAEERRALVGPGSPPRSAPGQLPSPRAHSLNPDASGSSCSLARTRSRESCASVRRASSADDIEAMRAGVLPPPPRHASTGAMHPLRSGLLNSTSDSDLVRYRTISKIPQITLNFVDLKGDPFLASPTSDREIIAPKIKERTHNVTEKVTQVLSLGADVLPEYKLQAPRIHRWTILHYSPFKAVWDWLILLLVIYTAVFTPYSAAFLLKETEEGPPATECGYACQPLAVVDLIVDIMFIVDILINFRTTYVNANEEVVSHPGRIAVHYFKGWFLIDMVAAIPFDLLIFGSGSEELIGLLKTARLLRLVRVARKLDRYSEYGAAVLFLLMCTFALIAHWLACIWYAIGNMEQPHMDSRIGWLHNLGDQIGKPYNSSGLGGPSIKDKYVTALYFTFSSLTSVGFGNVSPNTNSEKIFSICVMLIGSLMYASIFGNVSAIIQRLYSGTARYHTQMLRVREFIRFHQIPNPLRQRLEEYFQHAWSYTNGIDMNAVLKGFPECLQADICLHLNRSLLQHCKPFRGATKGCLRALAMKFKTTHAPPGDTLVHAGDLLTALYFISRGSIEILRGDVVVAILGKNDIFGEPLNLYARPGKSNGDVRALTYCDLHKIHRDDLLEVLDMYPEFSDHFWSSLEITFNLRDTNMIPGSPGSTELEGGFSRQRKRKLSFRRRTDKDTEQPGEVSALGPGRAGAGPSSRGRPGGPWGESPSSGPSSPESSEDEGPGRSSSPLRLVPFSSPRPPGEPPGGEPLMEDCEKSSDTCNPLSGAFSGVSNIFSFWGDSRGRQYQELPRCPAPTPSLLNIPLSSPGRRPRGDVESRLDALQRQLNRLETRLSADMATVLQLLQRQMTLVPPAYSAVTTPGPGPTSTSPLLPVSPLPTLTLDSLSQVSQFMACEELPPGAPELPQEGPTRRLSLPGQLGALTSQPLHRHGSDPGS
Data set [4] in a line: Efflux ratio of permeability from basolateral to apical side over apical to basolateral side in pig L-MDR1 cells overexpressing human MDR1.
In data set [5] the target is T1, Nociceptin receptor. Description: Antagonist activity at human cloned ORL1 receptor expressed in CHO cells assessed as inhibition of nociceptin/orphanin FQ-stimulated [35S]GTPgammaS binding. It is filed as functional, cell-based. In short, it runs like this:
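Functional antagonism measured by stimulation of [³⁵S]GTPγS binding to membranes from CHO cells expressing ORL1, run per an earlier published protocol.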
Background: Binding of GTPγS marks nucleotide exchange on a G protein.

The subject of the next data set is MDR1 (human). Description: Apparent permeability across pig L-MDR1 cells overexpressing human MDR1. Format: ADME, cell-based, Sus scrofa. The settings on record: LLC-PK1. In short, it runs like this:
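P-gp transporter efflux assay: apparent permeability (Papp) reported in 10⁻⁶ cm/s; efflux expressed as the B–A/A–B ratio, with ratio accuracy considered compromised when Papp <10.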

A short description of data set [6]: Metabolic stability in rat liver microsomes at 1 uM after 30 mins. It is filed as ADME, Microsome. The settings on record: read-out: Stability. In a few lines: (§1)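 Parent compound at 1 μM was incubated with human or rat liver microsomes (0.25 mg protein/ml) for 30 min at 37 °C; stability was read out as % parent remaining.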
A general note: Microsomes from liver hold many membrane-bound enzymes, among them those of drug oxidation.

Data set [7] in a line: Half life in rat at 1 mg/kg, iv. The note with it: in vivo. Format: ADME, organism-based. Further details: dose 1 mg/kg, route intravenous.
Data set [8] can be described thus: Oral bioavailability in rat at 3 mg/kg. The note with it: in vivo. It is filed as ADME, organism-based.
Data set [9] in a line: Metabolic stability in human liver microsomes at 1 uM after 30 mins. Format: ADME, Microsome. The settings on record: read-out: Stability. In short, it runs like this:
as §1

Data set [10] can be described thus: Clearance in rat at 1 mg/kg, iv. The settings on record: in vivo. Further details: dose 1 mg/kg, route intravenous. It is filed as ADME, organism-based.

The structures appear in SMILES notation.

T1 sequence (P41146 whole entry): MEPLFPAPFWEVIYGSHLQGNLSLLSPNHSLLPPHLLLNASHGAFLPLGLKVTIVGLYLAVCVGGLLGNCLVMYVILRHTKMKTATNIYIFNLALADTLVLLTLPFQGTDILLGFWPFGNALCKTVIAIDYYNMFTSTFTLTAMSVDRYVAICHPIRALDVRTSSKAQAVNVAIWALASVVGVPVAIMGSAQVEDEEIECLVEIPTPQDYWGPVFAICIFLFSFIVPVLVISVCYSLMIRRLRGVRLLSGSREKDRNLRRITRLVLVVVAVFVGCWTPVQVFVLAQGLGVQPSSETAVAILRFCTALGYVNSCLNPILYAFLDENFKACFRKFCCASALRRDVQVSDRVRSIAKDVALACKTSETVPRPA

By IC50 is commonly meant the concentration that gives 50% inhibition. Regarding `Cc1c(CNC2CCCC2)cc(-c2ccc(Cl)cc2Cl)n1-c1ccc(Cl)cc1`, the IC50 at Nociceptin receptor [1] amounted to 200 nM.
On Nociceptin receptor [1], `Clc1ccc(-c2c(-c3ccc(Cl)cc3Cl)nc(CNC3CCCC3)n2C2CC2)cc1` gave an IC50 of 190 nM.
In general, inhibition refers to the share of the control response that was lost under treatment. The low end stands for little suppression, the high end for strong suppression. At Nociceptin receptor [1], `Clc1ccc(-c2c(-c3ccc(Cl)cc3Cl)nc(CNC3CCCC3)n2C2CCCCC2)cc1` showed an IC50 greater than 1000 nM. Besides, on Nociceptin receptor [2], the inhibition was 48%.
Compound `FCC(CF)n1c(CNC2CCCC2)nc(-c2ccc(Cl)cc2Cl)c1-c1ccc(Cl)cc1` showed a half-inhibitory concentration (IC50) on Nociceptin receptor [1] of 96 nM.
The same measure, in the same setting: to `FCCn1c(CNC2CCCC2)nc(-c2ccc(Cl)cc2Cl)c1-c1ccc(Cl)cc1` belongs 160 nM.
By Papp is commonly meant the rate of passage across a membrane or cell layer, normalised by area and donor concentration. As for `Cc1ccc(-n2c(-c3ncccc3Cl)nc(CNC3CCCC3)c2C(C)C)cn1`, the figures for the IC50 (at Nociceptin receptor [1]; in data set [3]; on Nociceptin receptor [5]) were 4.7 nM, 9900 nM and 9.6 nM, respectively. Moreover, the Ratio in [4] came to 22.9. The Papp in the data set on MDR1 (human) is 25 ×10⁻⁶ cm/s.
`FC(F)(F)Cn1c(CNC2CCCC2)nc(-c2ccc(Cl)cc2Cl)c1-c1ccc(Cl)cc1`: the IC50 at Nociceptin receptor [1] is greater than 1000 nM. Also, the inhibition on Nociceptin receptor [2] came out at 32%.
On the same counts, the results for `Cc1nn(-c2ccccc2)c(C)c1CNC1CCCC1` are greater than 1000 nM and 44%.
For the compound `Cc1c(CNC2CCCC2)nc(-c2ccc(Cl)cc2Cl)n1-c1ccc(Cl)cc1`, the IC50 on Nociceptin receptor [1] worked out at 28 nM.
Take `Clc1ccc(-c2oc(CNC3CCCC3)nc2-c2ccc(Cl)cc2Cl)cc1`: the IC50 on Nociceptin receptor [1] is greater than 1000 nM. The compound also yielded an inhibition at Nociceptin receptor [2] of 28%.
`Cn1c(CNC2CCCC2)nc(-c2ccc(Cl)cc2Cl)c1-c1ccc(Cl)cc1` displayed an IC50 on Nociceptin receptor [1] of 520 nM.
`FC(F)Cn1c(CNC2CCCC2)nc(-c2ccc(Cl)cc2Cl)c1-c1ccc(Cl)cc1`: the concentration for half-maximal inhibition (IC50) on Nociceptin receptor [1] turned out to be 500 nM.
Take `Cc1nc(CN[C@H]2CC[C@@H](F)C2)c(C(C)C)n1-c1cc(F)cc(F)c1`: the IC50 amounted to 8.6 nM at Nociceptin receptor [1], 34000 nM in [3] and 4.5 nM on Nociceptin receptor [5]. The Ratio in data set [4] was 3.2. Moreover, in the data set on MDR1 (human), the apparent permeability coefficient (Papp) came out at 34 ×10⁻⁶ cm/s.
In the case of `Cc1c(CNC2CCCC2)oc(-c2ccc(Cl)cc2Cl)c1-c1ccc(Cl)cc1`, the IC50 on Nociceptin receptor [1] is greater than 1000 nM. At Nociceptin receptor [2], this compound gave an inhibition of 25%.
On to `Cc1ccc(-n2c(-c3ncccc3Cl)nc(CN[C@H]3CC[C@@H](F)C3)c2C(C)C)cn1`, for which the values for the IC50 (on Nociceptin receptor [1]; in data set [3]; on Nociceptin receptor [5]) were 1.4 nM, 15000 nM and 2.3 nM, respectively. In [4], the Ratio is listed as 21.8. The Papp in the data set with MDR1 (human) turned out to be 24.1 ×10⁻⁶ cm/s.
As for `COCCc1nc(CN[C@H]2CC[C@@H](F)C2)n(C(C)C)c1-c1ccc(Cl)cc1`, the IC50 at Nociceptin receptor [1] was found to be 7.6 nM; at Nociceptin receptor [5], 5.6 nM. Also, the apparent permeability (Papp) with MDR1 (human) amounted to 28.6 ×10⁻⁶ cm/s.
In turn, `Cn1c(CNC2CCCC2)nc(-c2ccc(Cl)cc2)c1-c1ccc(Cl)cc1Cl` had an IC50 on Nociceptin receptor [1] of 850 nM.
The same measure, in the same setting: under `CC(C)n1c(CNC2CCCC2)nc(-c2ccc(Cl)cc2Cl)c1-c1ccc(Cl)cc1` stands 33 nM.
In turn, `Clc1ccc(-c2nc(CNC3CCCC3)nn2-c2ccc(Cl)cc2Cl)cc1` yielded a half-maximal inhibitory concentration (IC50) on Nociceptin receptor [1] greater than 1000 nM. This compound also showed an inhibition on Nociceptin receptor [2] of 48%.
In turn, `Clc1ccc(-c2cc(CNC3CCCC3)nn2-c2ccc(Cl)cc2Cl)cc1` showed an IC50 at Nociceptin receptor [1] of 130 nM.
On to `Clc1ccc(-c2nc(CNC3CCCC3)cn2-c2ccc(Cl)cc2Cl)cc1`, for which, at Nociceptin receptor [1], the IC50 was found to be 620 nM.
In turn, `Cc1c(CNC2CCCC2)nnn1-c1ccc(F)c(F)c1` yielded an IC50 at Nociceptin receptor [1] greater than 1000 nM. In addition, the inhibition at Nociceptin receptor [2] was 40%.
As to `Clc1ccc(-c2c(-c3ccc(Cl)cc3Cl)nc(CNC3CCCC3)n2C2CCCC2)cc1`, on Nociceptin receptor [1], the IC50 was greater than 1000 nM. Also, the inhibition on Nociceptin receptor [2] worked out at 43%.
At Nociceptin receptor [1], `CC(C)Cn1c(CNC2CCCC2)nc(-c2ccc(Cl)cc2Cl)c1-c1ccc(Cl)cc1` yielded an IC50 of 540 nM.
On the same count and under the same terms, to `CCn1c(CNC2CCCC2)nc(-c2ccc(Cl)cc2Cl)c1-c1ccc(Cl)cc1` belongs 160 nM.
As for `Cc1nc(CNC2CCCC2)n(C(C)C)c1-c1ccc(Cl)cc1`, the figures for the IC50 (at Nociceptin receptor [1]; in [3]) were 11 nM and 3200 nM, respectively. Moreover, the Ratio in data set [4] came out at 1. In addition, the Papp in the data set on MDR1 (human) is 18.2 ×10⁻⁶ cm/s.
Take `CC(C)(C)n1c(CNC2CCCC2)nc(-c2ccc(Cl)cc2Cl)c1-c1ccc(Cl)cc1`: the IC50 on Nociceptin receptor [1] is greater than 1000 nM. Also, the inhibition on Nociceptin receptor [2] worked out at 26%.
Regarding `Cc1ccc(-n2c(-c3ncccc3Cl)nc(CNC3CCCC3)c2C)cn1`, the IC50 at Nociceptin receptor [1] was 26 nM.
At Nociceptin receptor [1], `Cn1c(CNC2CCCC2)nnc1-c1cc(F)cc(F)c1` returned a concentration for half-maximal inhibition (IC50) greater than 1000 nM. Also, the inhibition on Nociceptin receptor [2] stood at 19%.
On Nociceptin receptor [1], `CCC(CC)n1c(CNC2CCCC2)nc(-c2ccc(Cl)cc2Cl)c1-c1ccc(Cl)cc1` yielded a half-maximal inhibitory concentration (IC50) of 160 nM.
For the compound `Cc1ccc(-n2c(-c3ncccc3Cl)nc(CN[C@H]3CC[C@@H](F)C3)c2C)cn1`, the results for the half-maximal inhibitory concentration (IC50) on Nociceptin receptor [1] and on Nociceptin receptor [5] were 9.1 nM and 3.7 nM, respectively. Moreover, in the data set with MDR1 (human), the apparent permeability coefficient (Papp) is 16.8 ×10⁻⁶ cm/s.
`Clc1ccc(-c2sc(CNC3CCCC3)nc2-c2ccc(Cl)cc2Cl)cc1` displayed an IC50 at Nociceptin receptor [1] greater than 1000 nM. This compound also had an inhibition on Nociceptin receptor [2] of 7%.
The term half-life denotes the time needed for the level to fall by half in the phase considered. A lower half-life goes with rapid decline. A word on the bioavailability: it is the share of a dose that reaches the circulation, judged against a reference dose that is usually intravenous. The clearance is the volume of plasma or blood freed of the substance per unit of time. A higher clearance goes with a high capacity for elimination. Regarding `CCc1c(CN[C@H]2CC[C@@H](F)C2)nc(-c2ncccc2Cl)n1-c1ccc(C)nc1`, the values for the 50% inhibitory concentration (IC50) (on Nociceptin receptor [1]; in data set [3]; on Nociceptin receptor [5]) were 3.2 nM, 15000 nM and 2.3 nM, respectively. In addition, the remaining at 0.5 h, 1 µM is 82% in data set [6] and 85% in [9]. The half-life in data set [7] is 30 min. In data set [8], this compound came in with a bioavailability of 10%. The Ratio in data set [4] worked out at 19.7. In addition, the clearance in data set [10] came to 114 mL/min/kg. Besides, in the data set on MDR1 (human), the apparent permeability (Papp) was determined as 20.6 ×10⁻⁶ cm/s.
With `Clc1ccc(-c2c(-c3ccc(Cl)cc3Cl)nc(CNC3CCCC3)n2C2CCC2)cc1`, the IC50 at Nociceptin receptor [1] came to 530 nM.
